Screens (PubChem)
CHO-K1 Ca antag: counter-screen for M1 antagonists: effect in parental CHO-K1 cells | ATP-induced calcium, Fluo-8 fluorescence | inhibition, % at 3 µM | 360,000 tested, 0.6% active;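 active means inhibition above a per-plate cutoff, the plate's mean sample inhibition plus 3 SD, cut at about 24% in these data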;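 further: 0% = DMSO plus EC80 ATP and 100% = DMSO alone without ATP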
OX1R antag-1: OX1R (HCRTR1) antagonists, primary screen, fluorescence, CHO/OX1R cells, Fluo-8 calcium, orexin A; Fluo-8 calcium fluorescence; inhibition, % at 5 µM; 330,000 tested, 0.43% active; AID 434989, 2010;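 active means inhibition above its plate's threshold, mean inhibition of all tested compounds on the plate plus 3 SD, cut at about 37% in these data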;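 further: 0% = orexin A challenge wells and 100% = SB-334867-A antagonist wells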
Target sequence (O43613 whole entry, looked up): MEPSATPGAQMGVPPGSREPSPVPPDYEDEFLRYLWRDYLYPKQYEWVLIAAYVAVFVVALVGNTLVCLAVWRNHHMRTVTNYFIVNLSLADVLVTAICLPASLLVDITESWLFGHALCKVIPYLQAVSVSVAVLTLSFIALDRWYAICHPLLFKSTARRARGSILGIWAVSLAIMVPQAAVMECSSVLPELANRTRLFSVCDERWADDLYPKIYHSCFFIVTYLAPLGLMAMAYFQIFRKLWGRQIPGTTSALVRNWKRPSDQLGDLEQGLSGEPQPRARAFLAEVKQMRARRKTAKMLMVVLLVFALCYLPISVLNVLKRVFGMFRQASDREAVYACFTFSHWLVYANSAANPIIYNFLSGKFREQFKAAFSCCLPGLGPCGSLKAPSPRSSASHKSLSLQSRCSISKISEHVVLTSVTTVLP
OX1R antag-2: antagonists of human orexin 1 receptor (OX1R) | OX1R-expressing cells, FRET antagonist read-out | inhibition, % at 6.6 µM | 330,000 tested, 1.8% active | AID 485270, 2010; in the data active means inhibition mostly above about 38%, no sharp cut-off; inactive means mostly below about 40%;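 further: 0% = agonist challenge alone and 100% = reference antagonist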
CHO-K1 Ca PAM: nonselective calcium activators in parental CHO-K1 cells, primary screen, counter-screen for M1 PAM project, cell-based, Fluo-8 calcium fluorescence, full deck, 1536-well. 360,000 tested, 0.02% active. activation, % at 3 µM. ATP EC20; 0% at ATP EC20, 100% at ATP max;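 active means activation above the run cutoff, the mean activation of all test compounds plus 3 SD, cut at about 40% in these data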;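 further: peak over basal fluorescence ratio in a 140 s read after ATP addition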
M1 ag parental: counter-screen for M1 agonists: effect in parental CHO-K1 cells; activation, % at 3 µM; Fluo-8 calcium fluorescence; scaled to maximal ATP response, vehicle zero; 360,000 tested, 0.48% active; AID 602248, 2012; in the data active means activation above about 15%;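 further: untransfected CHO-K1 host cells lacking M1 receptor as counterscreen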
CHO parental Ca: ATP-evoked calcium signal inhibitors, parental CHO, primary screen, counter-screen for OX1R antagonist project, cell-based, fluorescence, Fluo-8 calcium dye; parental CHO-K1, ATP-induced calcium, Fluo-8 fluorescence; inhibition, % at 5.6 µM; 330,000 tested, 0.63% active; AID 463079, 2010;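 active means inhibition above that plate's mean sample inhibition plus 3 SD, cut at about 26% in these data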;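 further: 0% = ATP-challenged DMSO wells and 100% = DMSO wells without ATP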
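Test system: untransfected parental CHO cell line; also added: ATP stimulus; dosing: 5.6 µM, single dose; signal: calcium-sensitive Fluo-8 fluorescence; measure: percent inhibition of ATP-evoked calcium rise, normalized to controls; benchmarks: low control ATP plus DMSO, high control DMSO only; replication: one well per compound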
Numbers without * were called inactive; nt = no result given. An excerpt weighted towards active compounds, which were near 2.9% of everything screened.

SMILES	CHO-K1 Ca antag	OX1R antag-1	OX1R antag-2	CHO-K1 Ca PAM	M1 ag parental	CHO parental Ca
O=c1c2cccc3c2c(nn1CN1CCOCC1)-c1ccccc1-3	8	0	71*	13	0	-12
COC(=O)CCC(=O)OC1(C)C(=O)C=C2C=C(C3CC3)N(CC3CC3)C=C2C1=O (stereo not drawn)	-12	-14	37	14	1	-16
COCCN1C(=S)NC(c2cccc(C(F)(F)F)c2)C(C(=O)N2CCOCC2)=C1C (stereo not drawn)	-9	-18	-1	10	1	8
CC(=O)c1c(COC(=O)c2ccncc2)nc2ccccc2[n+]1[O-]	-9	-17	68	19	0	0
O=C1Nc2ccccc2C1=Nc1cccc([N+](=O)[O-])c1	-4	-12	21	-4	6	-7
O=c1cc(-c2ccccc2)c2cc(Cl)c(O)c(CN3CCOCC3)c2o1	0	-4	65*	-10	0	-4
O=C(Nc1ccc(C(=O)N2CCOCC2)cc1)c1ccc([N+](=O)[O-])cc1	-6	1	44*	-5	1	-10
Nc1nc(-c2ccccc2)[nH]c(=O)c1N=O	-10	-16	58*	4	1	-4
Cn1c(N)c(C(=O)COC(=O)c2cc(S(=O)(=O)N3CCCCC3)ccc2Cl)c(=O)n(C)c1=O	-13	-22	10	18	4	-34
O=C1CN(C(=O)COC(=O)c2ccc([N+](=O)[O-])o2)c2ccccc2N1	-14	-20	34*	13	0	-6
COc1ccc(CCNC(=O)COc2cccc(-n3cnnn3)c2)cc1	3	nt	nt	-24	1	nt
CN(C)S(=O)(=O)c1cccc(N=C2SCCN2Cc2ccccc2)c1	2	-1	30	1	9	40*
COc1ccc(/C(C)=N/NC(=O)c2ccccc2N)cc1	-6	-11	26	17	1	-5
O=C(COc1ccc(-c2ccccc2)cc1)Nc1cccnc1	15	58*	23	-11	18*	27*
C=CCCO[C@@H]1O[C@@H](C)[C@H](O)C[C@H]1O	-13	11	-3	15	1	-2
COc1ccc2c(c1)oc1c(SCc3nc4ccccc4[nH]3)nc(C)nc12	-22	16	48*	17	4	-24
NS(=O)(=O)c1ccc(CCNC(=O)c2ccc3c(c2)N(Cc2ccccc2)CCS3)cc1	-2	-6	70*	5	6	-7
CCc1cccc(NS(=O)(=O)c2ccc3c(c2)NC(=O)C(C)S3)c1 (stereo not drawn)	-7	21	25	-4	9	53*
COc1ccccc1Cn1c(C)c(C(=O)NCc2ccc(C#N)cc2)sc1=O	-4	nt	nt	19	28*	nt
COc1ccc(NC2CCCN(C(=O)CCCn3cncn3)C2)cc1 (stereo not drawn)	11	9	22	4	18*	4
CCCn1nnnc1COc1ccc(C(N)=O)cc1	-3	-11	-1	1	1	-17
Cc1cc(Br)ccc1OCC(=O)N(Cc1nc(-c2ccccc2)no1)C(C)C	-1	37	56*	0	5	-18
Cc1ncoc1C(=O)Nc1nccs1	0	-9	-2	12	0	-3
CC1Sc2ccc(S(=O)(=O)CCC(=O)N3CCN(c4ccccc4)CC3)cc2NC1=O (stereo not drawn)	-13	-24	3	2	5	-23
CC(NCc1ccc(S(N)(=O)=O)cc1)C(=O)Nc1ccc([N+](=O)[O-])cc1Cl (stereo not drawn)	-3	-5	66*	17	1	-3
SMILES	CHO-K1 Ca antag	OX1R antag-1	OX1R antag-2	CHO-K1 Ca PAM	M1 ag parental	CHO parental Ca
CC(C)Cc1cc(C(=O)N2CCC(N3CCC(C(=O)N4CCOCC4)CC3)CC2)n[nH]1	2	-1	20	-5	0	-3
CC(C)[C@H](NC(=O)c1ccccc1)C(=O)OCC(=O)c1ccc2c(c1)NC(=O)CO2	-2	-23	8	8	0	-11
CCCOc1cc(N(CC)CC)ccc1/C=C(/C#N)c1nc2ccc(C)cc2[nH]1	35*	118*	16	-4	17*	75*
O=C(Cn1c(=O)oc2cc(S(=O)(=O)N3CCCC3)ccc21)NC1CCCc2ccccc21 (stereo not drawn)	6	22	25	16	3	28*
CC1(C(=O)NS(=O)(=O)c2cccs2)CCN1C(=O)c1cccc(F)c1 (stereo not drawn)	2	nt	nt	12	1	nt
C#CCNC(=O)C1=C[C@H](c2ccc3c(c2)OCO3)[C@@H](CCCO)[C@H](OCC)O1	-10	-12	17	-11	0	-17
FC(F)C(F)(F)c1cc(-c2ccc(Cl)cc2)n[nH]1	2	73*	2	17	18*	56*
Cc1cc(NC(=O)C(C)SCC(=O)N(C)CC(=O)Nc2ccccc2Br)no1 (stereo not drawn)	1	-38	9	-3	1	-17
CC1=C(C(=O)N2CCOCC2)CC(CC(=O)NCCCN(C)C)C(=O)N1Cc1ccc(F)cc1 (stereo not drawn)	-14	nt	nt	17	1	nt
CCCCN(C(=O)c1ccc(-c2ccc([N+](=O)[O-])cc2)o1)c1c(N)n(CCCC)c(=O)[nH]c1=O	-4	-10	46	4	-1	2
Cc1ccc(NC(=O)C2(NC(=O)c3ccccn3)CCCCC2)cc1Br	-5	-4	68*	22	0	-24
O=S(=O)(c1ccccc1C(F)(F)F)N1CCN(c2ncnc3sccc23)CC1	-2	20	11	-12	17*	-10
COc1cccc(-c2nc(CS(=O)CC(=O)NCc3ccccc3)c(C)o2)c1 (stereo not drawn)	-18	-25	12	24	0	-11
CC(C)CNC(=O)CSc1n[nH]c(=O)n1CCc1ccccc1	-5	-15	-10	-7	3	-18
Nc1ccc(C(=O)OCCCc2nc3cc4ccccc4cc3[nH]2)cc1	-3	-12	41*	-4	2	-10
O=S1(=O)CCN(Cc2ccc(Cl)c(C(F)(F)F)c2)CC1	0	3	8	5	2	26
N#CC(C#N)=NNc1ccc([N+](=O)[O-])cc1	11	2	72*	-25	2	-1
CCN(CC)C(=O)CSc1nc2c(sc(=S)n2CC)c(=O)n1-c1ccccc1	-5	-33	9	10	2	-22
O=C1COc2ccc(S(=O)(=O)CCC(=O)N3CCN(c4cccc(C(F)(F)F)c4)CC3)cc2N1	17	-2	17	7	17*	38*
CCOC(=O)COc1ccc2c(c1)C(=O)CC(C)(c1cccnc1)O2 (stereo not drawn)	-3	-14	24	12	15*	-9
CC1(C(=O)NS(=O)(=O)c2ccc(Cl)cc2)CCN1C(=O)Cc1ccc(Cl)cc1Cl (stereo not drawn)	18	nt	nt	1	0	nt
